Converted amounts (≈) assume the structure as drawn.
Tested on: Phocaeicola vulgatus
Assay: In vitro antibacterial activity against anaerobically grown Bacteroides vulgatus (78D029)
Assay type: functional
Conditions: not given
In short: (§1)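 Agar dilution MICs. Anaerobic strains were tested on tryptose agar with 5% bovine blood and incubated 48 h at 39 °C in an anaerobe chamber under N2/CO2/H2 (80:10:10).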

SMILES	MIC [µg/mL]
CCn1cc(C(=O)O)c(=O)c2cc(F)c(N3CCN4CCCC3C4)cc21 (stereo not drawn)	3.13 (≈ 8.71 µM)
CN1C[C@@H]2C[C@H]1CN2c1cc2c(cc1F)c(=O)c(C(=O)O)cn2-c1ccc(F)cc1F	0.78 (≈ 1.82 µM)
CN1C[C@@H]2C[C@H]1CN2c1c(F)cc2c(=O)c(C(=O)O)cn(-c3ccc(F)cc3)c2c1F	3.13 (≈ 7.29 µM)
CN1C2CC[C@@H]1CCN(c1cc3c(cc1F)c(=O)c(C(=O)O)cn3C1CC1)C2	3.13 (≈ 8.12 µM)
CN1C[C@@H]2C[C@H]1CN2c1nc2c(cc1F)c(=O)c(C(=O)O)cn2-c1ccc(F)cc1	3.13 (≈ 7.59 µM)

Tested on: Pasteurella multocida
Assay: In vivo protective dose was evaluated against Pasteurella multocida (59A006) in mouse(sc)
Assay type: functional
Conditions: read-out: PD50
In short: (§2)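 Female CF-1 mice (15 g), groups of 10, challenged ip with 0.5 mL bacterial suspension (P. multocida 59A006 or E. coli 51A266 at 3.0 × 10^8 cfu/mL; S. choleraesuis 58B010 at 8.5 × 10^2 cfu/mL). Drug given sc or po at 30 min, 4 h and 24 h after challenge; survival recorded at 96 h; PD50 by probit analysis.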

SMILES	ED50 [mg/kg]
CCn1cc(C(=O)O)c(=O)c2cc(F)c(N3CCN4CCCC3C4)cc21 (stereo not drawn)	0.71
CN1C2CC[C@@H]1CCN(c1cc3c(cc1F)c(=O)c(C(=O)O)cn3C1CC1)C2	0.43

Tested on: Escherichia coli
Assay: Escherichia coli DNA cleavage endpoint value which is the minimum amount required (in micro g/mL) to induce detectable cleavage of supercoiled pBR322 substrate to linear form (gyrase)
Assay type: functional
Conditions: read-out: MIC
In short: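 DNA gyrase A and B subunits were purified from E. coli overproducers. About 2 units of holoenzyme were incubated with pBR322 in Tris-HCl pH 7.5 containing MgCl2, spermidine, DTT, 0.2 mM ATP, BSA and tRNA. Drug was added as 2-fold serial dilutions, and reactions ran for 60 min at 25 °C. Reactions were stopped with SDS and proteinase K, then run on agarose and stained with ethidium. The endpoint was the lowest concentration giving detectable linear DNA.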

SMILES	minimum concentration inducing gyrase-mediated DNA cleavage [µg/mL]
CCn1cc(C(=O)O)c(=O)c2cc(F)c(N3CCN4CCCC3C4)cc21 (stereo not drawn)	3.12
CN1C[C@@H]2C[C@H]1CN2c1cc2c(cc1F)c(=O)c(C(=O)O)cn2-c1ccc(F)cc1F	0.78
CN1C[C@@H]2C[C@H]1CN2c1c(F)cc2c(=O)c(C(=O)O)cn(-c3ccc(F)cc3)c2c1F	0.39
CN1C2CC[C@@H]1CCN(c1cc3c(cc1F)c(=O)c(C(=O)O)cn3C1CC1)C2	3.12
CN1C[C@@H]2C[C@H]1CN2c1nc2c(cc1F)c(=O)c(C(=O)O)cn2-c1ccc(F)cc1	1.56

Tested on: Actinobacillus pleuropneumoniae
Assay: In vitro antibacterial activity against anaerobically grown Actinobacillus pleuropneumoniae ([…])
Assay type: functional
Conditions: not given
In short: as §1

SMILES	MIC [µg/mL]
CCn1cc(C(=O)O)c(=O)c2cc(F)c(N3CCN4CCCC3C4)cc21 (stereo not drawn)	0.05 (≈ 0.139 µM)
CN1C[C@@H]2C[C@H]1CN2c1cc2c(cc1F)c(=O)c(C(=O)O)cn2-c1ccc(F)cc1F	0.005 (≈ 0.0116 µM)
CN1C[C@@H]2C[C@H]1CN2c1c(F)cc2c(=O)c(C(=O)O)cn(-c3ccc(F)cc3)c2c1F	0.05 (≈ 0.116 µM)
CN1C2CC[C@@H]1CCN(c1cc3c(cc1F)c(=O)c(C(=O)O)cn3C1CC1)C2	0.2 (≈ 0.519 µM)
CN1C[C@@H]2C[C@H]1CN2c1nc2c(cc1F)c(=O)c(C(=O)O)cn2-c1ccc(F)cc1	0.1 (≈ 0.242 µM)

Tested on: Staphylococcus aureus
Assay: In vitro antibacterial activity against aerobically grown Staphylococcus aureus (54B004)
Assay type: functional
Conditions: not given
In short: (§3)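 Agar dilution MICs. Aerobic strains were tested on brain heart infusion agar and incubated aerobically at 37 °C for 18–20 h.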

SMILES	MIC [µg/mL]
CCn1cc(C(=O)O)c(=O)c2cc(F)c(N3CCN4CCCC3C4)cc21 (stereo not drawn)	0.39 (≈ 1.09 µM)
CN1C[C@@H]2C[C@H]1CN2c1cc2c(cc1F)c(=O)c(C(=O)O)cn2-c1ccc(F)cc1F	0.1 (≈ 0.233 µM)
CN1C[C@@H]2C[C@H]1CN2c1c(F)cc2c(=O)c(C(=O)O)cn(-c3ccc(F)cc3)c2c1F	0.39 (≈ 0.908 µM)
CN1C2CC[C@@H]1CCN(c1cc3c(cc1F)c(=O)c(C(=O)O)cn3C1CC1)C2	0.39 (≈ 1.01 µM)
CN1C[C@@H]2C[C@H]1CN2c1nc2c(cc1F)c(=O)c(C(=O)O)cn2-c1ccc(F)cc1	0.2 (≈ 0.485 µM)

Tested on: Salmonella enterica
Assay: In vitro antibacterial activity against aerobically grown Salmonella choleraesuis (58B015)
Assay type: functional
Conditions: not given

SMILES	MIC [µg/mL]
CCn1cc(C(=O)O)c(=O)c2cc(F)c(N3CCN4CCCC3C4)cc21 (stereo not drawn)	0.2 (≈ 0.556 µM)
CN1C[C@@H]2C[C@H]1CN2c1cc2c(cc1F)c(=O)c(C(=O)O)cn2-c1ccc(F)cc1F	0.2 (≈ 0.466 µM)
CN1C[C@@H]2C[C@H]1CN2c1c(F)cc2c(=O)c(C(=O)O)cn(-c3ccc(F)cc3)c2c1F	0.39 (≈ 0.908 µM)
CN1C2CC[C@@H]1CCN(c1cc3c(cc1F)c(=O)c(C(=O)O)cn3C1CC1)C2	0.39 (≈ 1.01 µM)
CN1C[C@@H]2C[C@H]1CN2c1nc2c(cc1F)c(=O)c(C(=O)O)cn2-c1ccc(F)cc1	0.2 (≈ 0.485 µM)

Tested on: Bordetella bronchiseptica
Assay: In vitro antibacterial activity against aerobically grown Bordetella bronchiseptica (73A009)
Assay type: functional
Conditions: not given
In short: as §3

SMILES	MIC [µg/mL]
CCn1cc(C(=O)O)c(=O)c2cc(F)c(N3CCN4CCCC3C4)cc21 (stereo not drawn)	> 1.56
CN1C[C@@H]2C[C@H]1CN2c1cc2c(cc1F)c(=O)c(C(=O)O)cn2-c1ccc(F)cc1F	1.56 (≈ 3.63 µM)
CN1C[C@@H]2C[C@H]1CN2c1c(F)cc2c(=O)c(C(=O)O)cn(-c3ccc(F)cc3)c2c1F	> 1.56
CN1C2CC[C@@H]1CCN(c1cc3c(cc1F)c(=O)c(C(=O)O)cn3C1CC1)C2	> 1.56
CN1C[C@@H]2C[C@H]1CN2c1nc2c(cc1F)c(=O)c(C(=O)O)cn2-c1ccc(F)cc1	> 1.56

Tested on: Escherichia coli
Assay: In vivo protective dose was evaluated against Escherichia coli (51A266) in mouse(sc)
Assay type: functional
Conditions: read-out: PD50
In short: as §2

SMILES	ED50 [mg/kg]
CCn1cc(C(=O)O)c(=O)c2cc(F)c(N3CCN4CCCC3C4)cc21 (stereo not drawn)	1.36

Tested on: Pasteurella multocida
Assay: In vitro antibacterial activity against aerobically grown Pasteurella multocida (59A006)
Assay type: functional
Conditions: not given
In short: as §3

SMILES	MIC [µg/mL]
CCn1cc(C(=O)O)c(=O)c2cc(F)c(N3CCN4CCCC3C4)cc21 (stereo not drawn)	0.02 (≈ 0.0556 µM)
CN1C[C@@H]2C[C@H]1CN2c1cc2c(cc1F)c(=O)c(C(=O)O)cn2-c1ccc(F)cc1F	0.01 (≈ 0.0233 µM)
CN1C[C@@H]2C[C@H]1CN2c1c(F)cc2c(=O)c(C(=O)O)cn(-c3ccc(F)cc3)c2c1F	0.02 (≈ 0.0466 µM)
CN1C2CC[C@@H]1CCN(c1cc3c(cc1F)c(=O)c(C(=O)O)cn3C1CC1)C2	0.05 (≈ 0.13 µM)
CN1C[C@@H]2C[C@H]1CN2c1nc2c(cc1F)c(=O)c(C(=O)O)cn2-c1ccc(F)cc1	0.02 (≈ 0.0485 µM)

Tested on: not listed separately
Assay: In vitro evaluation for antibacterial activity against anaerobically grown Treponema hyodysenteriae (94A007)
Assay type: functional
Conditions: Brachyspira hyodysenteriae

SMILES	MIC [µg/mL]
CCn1cc(C(=O)O)c(=O)c2cc(F)c(N3CCN4CCCC3C4)cc21 (stereo not drawn)	0.39 (≈ 1.09 µM)
CN1C[C@@H]2C[C@H]1CN2c1cc2c(cc1F)c(=O)c(C(=O)O)cn2-c1ccc(F)cc1F	> 3.13
CN1C[C@@H]2C[C@H]1CN2c1c(F)cc2c(=O)c(C(=O)O)cn(-c3ccc(F)cc3)c2c1F	1.56 (≈ 3.63 µM)
CN1C2CC[C@@H]1CCN(c1cc3c(cc1F)c(=O)c(C(=O)O)cn3C1CC1)C2	1.56 (≈ 4.05 µM)
CN1C[C@@H]2C[C@H]1CN2c1nc2c(cc1F)c(=O)c(C(=O)O)cn2-c1ccc(F)cc1	3.13 (≈ 7.59 µM)

Tested on: Trueperella pyogenes
Assay: In vitro antibacterial activity against anaerobically grown Actinomyces pyogenes (14D002)
Assay type: functional
Conditions: not given
In short: as §1

SMILES	MIC [µg/mL]
CCn1cc(C(=O)O)c(=O)c2cc(F)c(N3CCN4CCCC3C4)cc21 (stereo not drawn)	> 3.13
CN1C[C@@H]2C[C@H]1CN2c1cc2c(cc1F)c(=O)c(C(=O)O)cn2-c1ccc(F)cc1F	0.78 (≈ 1.82 µM)
CN1C[C@@H]2C[C@H]1CN2c1c(F)cc2c(=O)c(C(=O)O)cn(-c3ccc(F)cc3)c2c1F	> 3.13
CN1C2CC[C@@H]1CCN(c1cc3c(cc1F)c(=O)c(C(=O)O)cn3C1CC1)C2	3.13 (≈ 8.12 µM)
CN1C[C@@H]2C[C@H]1CN2c1nc2c(cc1F)c(=O)c(C(=O)O)cn2-c1ccc(F)cc1	> 3.13

Tested on: not listed separately
Assay: In vitro antibacterial activity against Aerobically grown Pasteurella haemolytica (59B018)
Assay type: functional
Conditions: Mannheimia haemolytica
In short: as §3

SMILES	MIC [µg/mL]
CCn1cc(C(=O)O)c(=O)c2cc(F)c(N3CCN4CCCC3C4)cc21 (stereo not drawn)	0.1 (≈ 0.278 µM)
CN1C[C@@H]2C[C@H]1CN2c1cc2c(cc1F)c(=O)c(C(=O)O)cn2-c1ccc(F)cc1F	0.05 (≈ 0.116 µM)
CN1C[C@@H]2C[C@H]1CN2c1c(F)cc2c(=O)c(C(=O)O)cn(-c3ccc(F)cc3)c2c1F	0.2 (≈ 0.466 µM)
CN1C2CC[C@@H]1CCN(c1cc3c(cc1F)c(=O)c(C(=O)O)cn3C1CC1)C2	0.2 (≈ 0.519 µM)
CN1C[C@@H]2C[C@H]1CN2c1nc2c(cc1F)c(=O)c(C(=O)O)cn2-c1ccc(F)cc1	0.05 (≈ 0.121 µM)

Tested on: Escherichia coli
Assay: In vitro antibacterial activity against aerobically grown Escherichia coli (51A538)
Assay type: functional
Conditions: not given
In short: as §3

SMILES	MIC [µg/mL]
CCn1cc(C(=O)O)c(=O)c2cc(F)c(N3CCN4CCCC3C4)cc21 (stereo not drawn)	0.2 (≈ 0.556 µM)
CN1C[C@@H]2C[C@H]1CN2c1cc2c(cc1F)c(=O)c(C(=O)O)cn2-c1ccc(F)cc1F	0.1 (≈ 0.233 µM)
CN1C[C@@H]2C[C@H]1CN2c1c(F)cc2c(=O)c(C(=O)O)cn(-c3ccc(F)cc3)c2c1F	0.2 (≈ 0.466 µM)
CN1C2CC[C@@H]1CCN(c1cc3c(cc1F)c(=O)c(C(=O)O)cn3C1CC1)C2	0.39 (≈ 1.01 µM)
CN1C[C@@H]2C[C@H]1CN2c1nc2c(cc1F)c(=O)c(C(=O)O)cn2-c1ccc(F)cc1	0.2 (≈ 0.485 µM)

Tested on: Clostridium perfringens
Assay: microbe, parasite or virus in culture
Assay type: functional
Conditions: not given

SMILES	MIC [µg/mL]
CCn1cc(C(=O)O)c(=O)c2cc(F)c(N3CCN4CCCC3C4)cc21 (stereo not drawn)	0.39 (≈ 1.09 µM)
CN1C[C@@H]2C[C@H]1CN2c1cc2c(cc1F)c(=O)c(C(=O)O)cn2-c1ccc(F)cc1F	0.2 (≈ 0.466 µM)
CN1C[C@@H]2C[C@H]1CN2c1c(F)cc2c(=O)c(C(=O)O)cn(-c3ccc(F)cc3)c2c1F	0.39 (≈ 0.908 µM)
CN1C2CC[C@@H]1CCN(c1cc3c(cc1F)c(=O)c(C(=O)O)cn3C1CC1)C2	0.2 (≈ 0.519 µM)
CN1C[C@@H]2C[C@H]1CN2c1nc2c(cc1F)c(=O)c(C(=O)O)cn2-c1ccc(F)cc1	0.39 (≈ 0.946 µM)

— ChEMBL document CHEMBL1126160, “Synthesis and structure-activity relationships of 7-diazabicycloalkylquinolones, including danofloxacin, a new quinolone antibacterial agent for veterinary medicine” (J Med Chem, 1992)
